Screens deposited in PubChem by Sanford-Burnham Center for Chemical Genomics.
In the library only some 1.5% were active in any assay of this set; here they are far more common.
EBI2 antag – EBI2 (human) antagonism | P32249 | EBI2 beta-arrestin recruitment, luminescence, 7a,25-OHC stimulated | inhibition, % at 5 µM | 360,000 compounds, 0.81% hits; in the data active = inhibition above about 38%;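 note: enzyme fragment complementation signal reports receptor beta-arrestin coupling in cells; 0% = agonist plus DMSO wells and 100% = wells without agonist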
Target sequence (P32249 whole entry, looked up, the tested form may be a part): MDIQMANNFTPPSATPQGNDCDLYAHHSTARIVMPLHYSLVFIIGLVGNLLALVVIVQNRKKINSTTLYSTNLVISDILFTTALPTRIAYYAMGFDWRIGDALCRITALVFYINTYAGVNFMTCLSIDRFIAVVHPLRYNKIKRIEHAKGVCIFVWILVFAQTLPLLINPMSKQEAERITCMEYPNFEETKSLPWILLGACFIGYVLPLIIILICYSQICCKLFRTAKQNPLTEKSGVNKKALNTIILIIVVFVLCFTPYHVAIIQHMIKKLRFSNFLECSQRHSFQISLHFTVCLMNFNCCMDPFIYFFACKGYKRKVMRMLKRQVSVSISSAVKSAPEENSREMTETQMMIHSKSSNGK
APJ antagonist – antagonists of human APJ apelin receptor; P35414; CHO-K1 APJ beta-arrestin complementation, luminescence; inhibition, % at 20 µM; 330,000 compounds, 0.32% hits; AID 2521;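 active = inhibition above about 40% at 20 µM, limit read from the data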;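 note: cells challenged with 10 nM apelin-13 agonist together with compound; plate controls were apelin-13 plus DMSO wells for no effect and DMSO wells lacking apelin-13 for full effect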
CCR6 antag – blocks CCL20-driven beta-arrestin recruitment at human CCR6 | inhibition, % at 20 µM | P51684 | CHO-K1 CCR6 PathHunter beta-arrestin, luminescence, CCL20-stimulated | AID 493098 | 340,000 compounds, 0.49% hits;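 active = compounds whose inhibition of the agonist-driven luminescence signal at 20 µM reaches about 50%, limit read from the data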;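 note: cells stimulated with CCL20 at 14 nM final; plate controls were DMSO with CCL20 for no effect and DMSO without agonist for full effect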
CXCR6 inh – CXCR6 (human) receptor inhibition. O00574. CHO-K1 PathHunter CXCR6 beta-arrestin, luminescence. inhibition, % at 20 µM. 360,000 compounds, 0.36% hits. AID 602244; in the data active = inhibition above about 34%, passing the limit was not always enough;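 note: antagonist mode with CXCL16 agonist at 10 nM final; 0% = 10 nM CXCL16 with DMSO and 100% = unstimulated wells without agonist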
APJ ag – activates the human apelin receptor APJ | P35414 | CHO-K1 APJ PathHunter beta-arrestin, luminescence; 0% DMSO wells, 100% apelin | activation, % at 20 µM | 330,000 compounds, 0.11% hits | AID 2520;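 active = activation more than six SD over the plate average, tested at 20 µM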;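 note: 0% = DMSO alone and 100% = apelin-13 at 10 nM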
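Assay system: CHO-K1 APJ beta-arrestin complementation cell line / Compound: single test compound dose, 20 µM final, 1% DMSO / Times: overnight seeding, 90 min compound at 25 °C, 1 h detection / Technique: beta-gal luminescence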
* hit, by the source's call; . = no result shown.

SMILES	EBI2 antag	APJ antagonist	CCR6 antag	CXCR6 inh	APJ ag
COc1ccc(OC)c(S(=O)(=O)ON2C(=O)c3ccccc3C2=O)c1	-6	20	57*	11	1
CCOC(=O)C1CCN(Cc2ccc(O)c3ncccc23)CC1	45*	14	35	32	-4
O=C(CCn1cnc2ccccc2c1=O)Nc1nc(-c2ccc(Br)cc2)cs1	-49	6	0	0	23*
CC(C)CNC(=O)C(=O)Nc1cc2c3c(c1)C(C)C(=O)N3CCC2 (configuration not stated)	-2	-3	-1	-13	6
O=c1ccc2cc3c([nH]c4ccc(Br)cc43)oc-2c1O	3	39	.	45*	-7
CCC(C)[C@@H](NC(=O)OC(C)(C)C)c1nnc(S(=O)(=O)Cc2cccc(C)c2)o1 (some centres not stated)	-5	.	38	53*	.
CCc1cc2c(SCC(=O)N3CCCC3=O)ncnc2s1	0	-6	4	0	-1
Cn1c(Nc2ccc(Cl)cc2F)nc2cc(-c3ccccc3)sc2c1=O	5	.	.	-6	.
O=C1Nc2ccc(Br)cc2/C1=C/C(=O)c1ccc2c(c1)OCO2	85*	-13	40	23	6
O=C(CCc1ccccc1)NNC(=S)NC(=O)c1ccccc1	-3	24	69*	26	-3
COC(=O)c1ccc(=O)n(Cc2ccc3c(c2)OCO3)c1	5	-19	-25	10	-6
COc1ccccc1NS(=O)(=O)c1cc([N+](=O)[O-])ccc1N/N=C/c1sc(N2CCOCC2)nc1-c1ccccc1	27	.	63*	44*	.
O=C1C(Nc2ccc(O)cc2)=C/C(=N/S(=O)(=O)c2cccs2)c2ccccc21	20	.	59*	34	.
CCOc1ccc(C(C(=O)NCC2CCCO2)N(Cc2cccnc2)C(=O)c2snc(C(N)=O)c2N)cc1 (configuration not stated)	-2	-1	4	5	-2
CCC(C)(C)n1nnnc1C(c1ccc2ncccc2c1)N1CCN2CCCC2C1 (configuration not stated)	-5	1	10	-2	-4
Cc1ccc(C2=NOC(=O)/C2=C\C=C\c2ccccc2)cc1	36	.	25	48*	.
COC(=O)/C=C\C(C#N)(C#N)N=Cc1ccc(OC)cc1	8	.	15	65*	.
Cc1ccc(C(CCN(Cc2ccccc2)C(=O)c2ccco2)c2ccco2)cc1 (configuration not stated)	-1	0	52*	16	-1
Cc1nn(Cc2noc(C(=O)NC3CCC(C)CC3)n2)c(C)c1Br (configuration not stated)	3	-7	-2	-25	-3
Cc1ccc(S(=O)(=O)N2CCN(C(=O)COC(=O)COc3ccccc3)CC2)cc1	-1	-20	-5	5	1
CCOC(=O)N1CCc2c(sc(NC(=O)CN(CC)CC)c2C#N)C1	-1	2	-3	-3	1
Cc1ccccc1CS(=O)(=O)c1nnc([C@H](CC(C)C)NC(=O)OC(C)(C)C)o1	13	31	53*	27	-1
O=C(NCC(c1ccco1)N1CCN(c2ccccc2F)CC1)c1cccs1 (configuration not stated)	6	-7	6	-1	-5
COc1ccc(-c2ccc(C(=O)NC3CCCCC3)c3occc23)c(C)c1	15	.	.	24	.
O=[N+]([O-])c1ccc(Sc2cccc[n+]2[O-])c2nonc12	58*	.	115*	110*	.
SMILES	EBI2 antag	APJ antagonist	CCR6 antag	CXCR6 inh	APJ ag
CCc1nnc(NC(=O)CSc2nnc(Cc3cc(=O)[nH]c(=O)[nH]3)n2-c2cccc(OC)c2)s1	-5	4	14	-5	-9
COc1ccccc1CNC(=O)c1cc(S(=O)(=O)N2CCOCC2)cn1C	-5	21	0	-6	0
Cc1nc([N+](=O)[O-])c(Br)n1CC(=O)c1ccc2ccccc2c1	55*	3	25	18	-2
COCCNC(=O)C1(C)CCCN(Cc2cc(-c3ccccc3)nn2C)C1 (configuration not stated)	-5	.	.	-11	.
CCOC(=O)C1CCN(C(=O)C2CCN(S(=O)(=O)c3cccc4nsnc34)CC2)CC1	-7	28	-1	-5	5
O=C1N=c2ccccc2=C1c1sc(NS(=O)(=O)Cc2ccccc2)nc1O	9	13	76*	10	-6
Cc1ccnc(NC(=O)c2oc3ccccc3c2C)c1	11	7	16	-4	1
COc1ccc(N2CCN(C(=O)CN(Cc3ccc(Cl)cc3)S(C)(=O)=O)CC2)cc1	6	-3	-2	71*	-2
COc1cccc(C(=O)NC(=S)Nc2ccc([N+](=O)[O-])cc2C)c1	3	39	49	16	-6
COC(=O)c1ccc2c(=O)n(CCCCCC(=O)N3CCN(c4ccccc4)CC3)c(=O)[nH]c2c1	-20	-34	-10	2	38*
Cc1[nH]c2ccccc2c1/C=N/Nc1ccc([N+](=O)[O-])cc1S(=O)(=O)Nc1ccc(Cl)cc1	37	-12	57*	42*	0
COc1cc(/C=C2\SC(=S)N(NC(C)=O)C2=O)ccc1OC(=O)c1ccco1	-23	-13	47	27	-7
O=C(CC1SC(N2CCCCC2)=NC1=O)Nc1cccc(C(=O)NCc2ccc(F)cc2)c1 (configuration not stated)	-6	10	7	-3	2
NC(=S)N/N=C/c1ccc(C23CC4CC(CC(C4)C2)C3)cc1	.	29	66*	.	-6
COc1ccc(CNC(=O)CCS(=O)(=O)c2ccc3c(c2)NC(=O)CS3)cc1	-8	2	1	0	-1
COc1ccccc1N1C(=O)CC(Sc2n[nH]c(-c3cccc(C)c3)n2)C1=O (configuration not stated)	-9	1	75*	2	5
CCN(C(=S)Nc1ccc(OC(F)F)cc1)C1CCCCC1	47*	0	8	-8	-4
CN1CCN(C(c2ccc(Cl)cc2)c2cc(Cl)c3cccnc3c2O)CC1 (configuration not stated)	14	1	63*	11	-5
Cc1ccccc1C(=O)NC(=S)Nc1ccc(S(=O)(=O)N2CCN(C)CC2)cc1	8	5	61*	19	-4
Cc1cc(Cl)c(S(=O)(=O)NC2CCCC2)cc1OCC(=O)NC1CCCCC1	45*	0	-14	6	1
O=C(CCS(=O)(=O)c1ccc(Br)cc1)NC1CCCCCC1	-3	-8	-2	-9	11
Oc1ccc(Cl)cc1CNc1ccc(Br)cn1	41*	-9	14	-7	-1
